Source: ChEMBL document CHEMBL1138024, “Aryl urea analogs with broad-spectrum antibacterial activity” (Bioorg Med Chem Lett, 2004)
≈ marks a conversion by molar mass, not a printed value. One block for each compound: values may come before it.

Experiments:
Format in all cases: functional
Staphylococcus aureus [1] = assay: In vitro antibacterial activity against Staphylococcus aureus; value ranges from 12-25 uM
Huh-7 [2] = assay: Cytotoxic concentration against Huh7 cells at 48 hours in MTT assay; details: Homo sapiens, Huh-7, 48 h
Enterococcus faecium [3] = assay: Minimum inhibitory concentration against Enterococcus faecium ATCC 6569
Pseudomonas aeruginosa = assay: Minimum inhibitory concentration against Pseudomonas aeruginosa ATCC 25416
Escherichia coli [4] = assay: Minimum inhibitory concentration against Escherichia coli ATCC 25922; value ranges from 12-25 uM
Proteus vulgaris = assay: Minimum inhibitory concentration against Proteus vulgaris ATCC 8427; value ranges from 12-25 uM
Staphylococcus aureus [5] = assay: Minimum inhibitory concentration against Staphylococcus aureus ATCC 13709; value ranges from 3-6 uM
Streptococcus pyogenes [6] = assay: Minimum inhibitory concentration against Streptococcus pyogenes ATCC 49399; value ranges from 3-6 uM
Staphylococcus aureus [7] = assay: Minimum inhibitory concentration against Staphylococcus aureus ATCC 13709 (+4% BSA); value ranges from 25-50 uM
Method in brief: (§1)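 Same microdilution MIC against S. aureus ATCC 13709, but with 4% bovine serum albumin in the wells. Compound in 0.5% DMSO in water, inoculum about 10³–10⁴ CFU/well, duplicates. Growth was read as A595 after 20–24 h at 37°C against a compound-free control. MIC is reported as the range between full inhibition and viable growth.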

Klebsiella pneumoniae [8] = assay: Minimum inhibitory concentration against Klebsiella pneumoniae ATCC 13383; value ranges from 3-6 uM
Staphylococcus aureus [9] = assay: In vitro antibacterial activity against Staphylococcus aureus; value ranges from 6-12 uM
Enterococcus faecalis [10] = assay: Minimum inhibitory concentration against Enterococcus faecalis ATCC 29212; value ranges from 3-6 uM
Mus musculus [11] = assay: In vivo antibacterial activity (Staphylococcus aureus) in a lethal murine model at a dose of 75 mg/kg; activity expressed as no. of mice alive/total tested; 7/10
Mus musculus [12] = assay: In vivo antibacterial activity (Staphylococcus aureus) in a lethal murine model at a dose of 150 mg/kg; activity expressed as no. of mice alive/total tested; 4/10
Mus musculus [13] = assay: In vivo antibacterial activity (Staphylococcus aureus) in a lethal murine model at a dose of 4.6 mg/kg; activity expressed as no. of mice alive/total tested; 3/10
Mus musculus [14] = assay: In vivo antibacterial activity (Staphylococcus aureus) in a lethal murine model at a dose of 9.4 mg/kg; activity expressed as no. of mice alive/total tested; 4/10
Mus musculus [15] = assay: In vivo antibacterial activity (Staphylococcus aureus) in a lethal murine model at a dose of 18.8 mg/kg; activity expressed as no. of mice alive/total tested; 6/10
Mus musculus [16] = assay: In vivo antibacterial activity (Staphylococcus aureus) in a lethal murine model at a dose of 37.6 mg/kg; activity expressed as no. of mice alive/total tested; 6/10
Staphylococcus aureus [17] = assay: In vitro antibacterial activity against Staphylococcus aureus; value ranges from 3-6 uM
Staphylococcus aureus [18] = assay: In vitro antibacterial activity against Staphylococcus aureus
Staphylococcus aureus [19] = assay: In vitro antibacterial activity against Staphylococcus aureus; value ranges from 50-100 uM
Staphylococcus aureus [20] = assay: In vitro antibacterial activity against Staphylococcus aureus; value ranges from 25-50 uM
Enterococcus faecalis [21] = assay: Minimum inhibitory concentration against Enterococcus faecalis ATCC 29212
Escherichia coli [22] = assay: Minimum inhibitory concentration against Escherichia coli ATCC 25922; value ranges from 6-12 uM
Klebsiella pneumoniae [23] = assay: Minimum inhibitory concentration against Klebsiella pneumoniae ATCC 13383; value ranges from 6-12 uM
Staphylococcus aureus [24] = assay: Minimum inhibitory concentration against Staphylococcus aureus ATCC 13709 (+4% BSA); value ranges from 12-25 uM; method in brief: as §1
Huh-7 [25] = assay: Cytotoxic concentration against Huh7 cells at 48 hours in MTT assay; value ranges from 25-50 uM; details: Homo sapiens, Huh-7, 48 h
Mus musculus [26] = assay: In vivo antibacterial activity (Staphylococcus aureus) in a lethal murine model at a dose of 75 mg/kg; activity expressed as no. of mice alive/total tested; 3/10
Mus musculus [27] = assay: In vivo antibacterial activity (Staphylococcus aureus) in a lethal murine model at a dose of 4.6 mg/kg; activity expressed as no. of mice alive/total tested; 0/10
Mus musculus [28] = assay: In vivo antibacterial activity (Staphylococcus aureus) in a lethal murine model at a dose of 9.4 mg/kg; activity expressed as no. of mice alive/total tested; 2/10
Mus musculus [29] = assay: In vivo antibacterial activity (Staphylococcus aureus) in a lethal murine model at a dose of 18.8 mg/kg; activity expressed as no. of mice alive/total tested; 4/10
Mus musculus [30] = assay: In vivo antibacterial activity (Staphylococcus aureus) in a lethal murine model at a dose of 37.6 mg/kg; activity expressed as no. of mice alive/total tested; 3/10
Enterococcus faecium [31] = assay: Minimum inhibitory concentration against Enterococcus faecium ATCC 6569; value ranges from 3-6 uM
Staphylococcus aureus [32] = assay: Minimum inhibitory concentration against Staphylococcus aureus ATCC 13709 (+4% BSA); value ranges from 50-100 uM; method in brief: as §1
Enterococcus faecalis [33] = assay: Minimum inhibitory concentration against Enterococcus faecalis ATCC 29212; value ranges from 6-12 uM
Escherichia coli [34] = assay: Minimum inhibitory concentration against Escherichia coli ATCC 25922
Klebsiella pneumoniae [35] = assay: Minimum inhibitory concentration against Klebsiella pneumoniae ATCC 13383
Staphylococcus aureus [36] = assay: Minimum inhibitory concentration against Staphylococcus aureus ATCC 13709 (+4% BSA); value ranges from 3-6 uM
Streptococcus pyogenes [37] = assay: Minimum inhibitory concentration against Streptococcus pyogenes ATCC 49399; value ranges from 1.5-3 uM
Mus musculus [38] = assay: In vivo antibacterial activity (Staphylococcus aureus) in a lethal murine model at a dose of 2 mg/kg; activity expressed as no. of mice alive/total tested; 10/10

MIC (Staphylococcus aureus [1]): 25 µM (≈ 11.9 µg/mL)
SMILES: Fc1cccc(N/C(S)=N/CCCNCc2cc(Br)cc(Br)c2)c1

MIC (Staphylococcus aureus [9]): 12 µM (≈ 5.9 µg/mL)
SMILES: S=C(NCCCNCc1cc(Br)cc(Br)c1)Nc1ccc(Cl)cc1

MIC (Staphylococcus aureus [17]): 6 µM (≈ 2.61 µg/mL)
SMILES: O=C(NCCCNCc1ccc(OC(F)(F)F)cc1)Nc1ccc(C(F)(F)F)cc1

MIC (Staphylococcus aureus [1]): 25 µM (≈ 12.3 µg/mL)
SMILES: S=C(NCCCNCc1cc(Br)cc(Br)c1)Nc1ccccc1Cl

MIC (Staphylococcus aureus [18]): > 100 µM
SMILES: COc1ccccc1/N=C(\S)NCCCNCc1cc(Br)cc(Br)c1

MIC (Staphylococcus aureus [19]): 100 µM (≈ 41.1 µg/mL)
SMILES: COc1cc(CNCCCNC(=O)Nc2ccc(C(F)(F)F)cc2)cc(OC)c1

MIC (Staphylococcus aureus [1]): 25 µM (≈ 12.6 µg/mL)
SMILES: O=[N+]([O-])c1ccc(N/C(S)=N/CCCNCc2cc(Br)cc(Br)c2)cc1

MIC (Staphylococcus aureus [9]): 12 µM (≈ 5.04 µg/mL)
SMILES: O=C(NCCCNCc1cc(Cl)cc(Cl)c1)Nc1ccc(C(F)(F)F)cc1

MIC (Staphylococcus aureus [19]): 100 µM (≈ 35.1 µg/mL)
SMILES: O=C(NCCCNCc1ccccc1)Nc1ccc(C(F)(F)F)cc1

MIC (Staphylococcus aureus [9]): 12 µM (≈ 6.11 µg/mL)
SMILES: O=C(NCCCNCc1cc(Br)cc(Br)c1)Nc1cccc(C(F)(F)F)c1

MIC (Staphylococcus aureus [20]): 50 µM (≈ 23.8 µg/mL)
SMILES: Fc1ccccc1/N=C(\S)NCCCNCc1cc(Br)cc(Br)c1

MIC (Staphylococcus aureus [18]): > 100 µM
SMILES: O=C(NCCCNCc1cc(Br)cc(Br)c1O)Nc1ccc(C(F)(F)F)cc1

MIC (Escherichia coli [22]): 12 µM (≈ 4.89 µg/mL)
MIC (Staphylococcus aureus [17]): 6 µM (≈ 2.44 µg/mL)
MIC (Pseudomonas aeruginosa): > 100 µM
MIC (Enterococcus faecium [31]): 6 µM (≈ 2.44 µg/mL)
MIC (Staphylococcus aureus [32]): 100 µM (≈ 40.7 µg/mL)
MIC (Enterococcus faecalis [33]): 12 µM (≈ 4.89 µg/mL)
MIC (Proteus vulgaris): 25 µM (≈ 10.2 µg/mL)
MIC (Staphylococcus aureus [5]): 6 µM (≈ 2.44 µg/mL)
MIC (Streptococcus pyogenes [6]): 6 µM (≈ 2.44 µg/mL)
MIC (Klebsiella pneumoniae [8]): 6 µM (≈ 2.44 µg/mL)
SMILES: CC(C)(C)c1ccc(CNCCCNC(=O)Nc2ccc(C(F)(F)F)cc2)cc1

Further lines, the compound ahead of its results:

SMILES: CN(CCCNC(=O)Nc1ccc(C(F)(F)F)cc1)CCCOc1ccc(Br)cc1Br
CC50 (Huh-7 [2]): > 100 µM
MIC (Enterococcus faecium [3]): > 100 µM
MIC (Pseudomonas aeruginosa): > 100 µM
MIC (Escherichia coli [4]): 25 µM (≈ 14.2 µg/mL)
MIC (Proteus vulgaris): 25 µM (≈ 14.2 µg/mL)
MIC (Staphylococcus aureus [5]): 6 µM (≈ 3.4 µg/mL)
MIC (Streptococcus pyogenes [6]): 6 µM (≈ 3.4 µg/mL)
MIC (Staphylococcus aureus [7]): 50 µM (≈ 28.4 µg/mL)
MIC (Klebsiella pneumoniae [8]): 6 µM (≈ 3.4 µg/mL)
MIC (Staphylococcus aureus [9]): 12 µM (≈ 6.81 µg/mL)
MIC (Enterococcus faecalis [10]): 6 µM (≈ 3.4 µg/mL)
No. of animals alive (Mus musculus [11]): 7
No. of animals alive (Mus musculus [12]): 4
No. of animals alive (Mus musculus [13]): 3
No. of animals alive (Mus musculus [14]): 4
No. of animals alive (Mus musculus [15]): 6
No. of animals alive (Mus musculus [16]): 6

SMILES: Cc1ccc(N/C(S)=N/CCCNCc2cc(Br)cc(Br)c2)cc1
MIC (Staphylococcus aureus [1]): 25 µM (≈ 11.8 µg/mL)

SMILES: O=C(NCCCNCc1cc(Br)cc(Br)c1)Nc1ccc(OC(F)(F)F)cc1
MIC (Staphylococcus aureus [9]): 12 µM (≈ 6.3 µg/mL)

SMILES: O=C(NCCCNCc1cc(C(F)(F)F)cc(C(F)(F)F)c1)Nc1ccc(C(F)(F)F)cc1
MIC (Staphylococcus aureus [19]): 100 µM (≈ 48.7 µg/mL)

SMILES: O=C(NCCCNCCCOc1ccc(Br)cc1Br)Nc1ccc(C(F)(F)F)cc1
MIC (Staphylococcus aureus [17]): 6 µM (≈ 3.32 µg/mL)

SMILES: CN(C)c1ccc(CNCCCNC(=O)Nc2ccc(C(F)(F)F)cc2)cc1
MIC (Staphylococcus aureus [1]): 25 µM (≈ 9.86 µg/mL)

SMILES: S=C(NCCCNCc1cc(Br)cc(Br)c1)Nc1ccc(Br)cc1
MIC (Staphylococcus aureus [1]): 25 µM (≈ 13.4 µg/mL)

SMILES: N#Cc1ccc(NC(=S)NCCCNCc2cc(Br)cc(Br)c2)cc1
MIC (Staphylococcus aureus [20]): 50 µM (≈ 24.1 µg/mL)

SMILES: O=C(NCCCNCc1ccc(-c2ccccc2)cc1)Nc1ccc(C(F)(F)F)cc1
MIC (Enterococcus faecalis [21]): > 100 µM
MIC (Escherichia coli [22]): 12 µM (≈ 5.13 µg/mL)
MIC (Staphylococcus aureus [17]): 6 µM (≈ 2.56 µg/mL)
MIC (Enterococcus faecium [3]): > 100 µM
MIC (Pseudomonas aeruginosa): > 100 µM
MIC (Klebsiella pneumoniae [23]): 12 µM (≈ 5.13 µg/mL)
MIC (Proteus vulgaris): 25 µM (≈ 10.7 µg/mL)
MIC (Staphylococcus aureus [5]): 6 µM (≈ 2.56 µg/mL)
MIC (Streptococcus pyogenes [6]): 6 µM (≈ 2.56 µg/mL)
MIC (Staphylococcus aureus [24]): 25 µM (≈ 10.7 µg/mL)
CC50 (Huh-7 [25]): 50 µM
No. of animals alive (Mus musculus [26]): 3
No. of animals alive (Mus musculus [27]): 0
No. of animals alive (Mus musculus [28]): 2
No. of animals alive (Mus musculus [29]): 4
No. of animals alive (Mus musculus [30]): 3

SMILES: CC(=O)NCC1CN(c2ccc(N3CCOCC3)c(F)c2)C(=O)O1 (single isomer, unassigned) [LINEZOLID]
MIC (Staphylococcus aureus [17]): 6 µM (≈ 2.02 µg/mL)
MIC (Escherichia coli [34]): > 100 µM
MIC (Enterococcus faecium [3]): > 100 µM
MIC (Klebsiella pneumoniae [35]): > 100 µM
MIC (Pseudomonas aeruginosa): > 100 µM
MIC (Proteus vulgaris): 25 µM (≈ 8.43 µg/mL)
MIC (Staphylococcus aureus [5]): 6 µM (≈ 2.02 µg/mL)
MIC (Staphylococcus aureus [36]): 6 µM (≈ 2.02 µg/mL)
MIC (Streptococcus pyogenes [37]): 3 µM (≈ 1.01 µg/mL)
MIC (Enterococcus faecalis [10]): 6 µM (≈ 2.02 µg/mL)

SMILES: CN[C@H](CC(C)C)C(=O)N[C@H]1C(=O)N[C@@H](CC(N)=O)C(=O)N[C@H]2C(=O)N[C@H]3C(=O)N[C@H](C(=O)N[C@H](C(=O)O)c4cc(O)cc(O)c4-c4cc3ccc4O)[C@H](O)c3ccc(c(Cl)c3)Oc3cc2cc(c3O[C@@H]2O[C@H](CO)[C@@H](O)[C@H](O)[C@H]2O[C@H]2C[C@](C)(N)[C@H](O)[C@H](C)O2)Oc2ccc(cc2Cl)[C@H]1O [VANCOMYCIN]
No. of animals alive (Mus musculus [38]): 10
